Assay results: ChEMBL document CHEMBL2417436, “Synthesis and biological effects of novel 2-amino-3-(4-chlorobenzoyl)-4-substituted thiophenes as allosteric enhancers of the A1 adenosine receptor” (Eur J Med Chem, 2013)

Tests used:
[1] = target: T1, Adenosine receptor A1 (Homo sapiens) (UniProt P30542); assay: Allosteric enhancement of human adenosine A1 receptor expressed in CHO cells assessed as increase of CCPA Ki at 10 uM after 90 mins by [3H]DPCPX radioligand binding assay; format: cell-based
T1 sequence (whole entry): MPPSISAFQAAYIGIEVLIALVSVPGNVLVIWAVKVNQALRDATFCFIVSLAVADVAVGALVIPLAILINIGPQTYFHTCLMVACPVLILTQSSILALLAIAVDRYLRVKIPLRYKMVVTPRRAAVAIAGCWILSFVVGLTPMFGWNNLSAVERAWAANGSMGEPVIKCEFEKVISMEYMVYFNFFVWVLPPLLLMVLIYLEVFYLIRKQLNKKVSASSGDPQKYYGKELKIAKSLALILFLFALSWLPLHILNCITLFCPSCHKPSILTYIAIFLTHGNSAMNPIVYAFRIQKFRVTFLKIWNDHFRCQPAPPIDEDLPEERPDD
Summary of the method: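 hA1CHO membranes (50 mM Tris-HCl, pH 7.4, adenosine deaminase-treated). [3H]DPCPX 1 nM competed by CCPA (0.01 nM–1 μM) with or without test compound at 10 μM. Triplicate, 90 min at 25 °C. Nonspecific binding taken with 1 μM DPCPX. Filtration, then scintillation counting. Ki by Cheng–Prusoff. Shift = Ki(CCPA)/Ki(CCPA+enhancer). Mean ± SEM, n=3.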

[2] = target: T1, Adenosine receptor A1 (Homo sapiens); assay: Allosteric enhancement of human adenosine A1 receptor expressed in CHO cells assessed as increase of [3H]CCPA Bmax at 10 uM after 90 mins; format: cell-based
Summary of the method: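 Saturation of [3H]CCPA (0.05–20 nM) on hA1CHO membranes in 50 mM Tris-HCl, pH 7.4, with or without compound at final 10 μM. Triplicate, 25 °C, 90 min. Nonspecific binding defined with 1 μM R-PIA. Filter-bound radioactivity counted. KD and Bmax fitted by weighted nonlinear least squares; Bmax shift versus control. Mean ± SEM, n=3.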

[3] = target: Adenosine receptor A2a (Homo sapiens) (UniProt P29274); assay: Displacement of [3H]ZM 241385 from human adenosine A2A receptor expressed in CHO cells at 10 uM after 60 mins by scintillation counting; format: cell-based
Summary of the method: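 hA2ACHO membranes in 50 mM Tris HCl, 10 mM MgCl2, pH 7.4, 4 °C for 60 min. [3H]ZM 241385 given as 1 nM in methods and 2 nM in table footnote. Compound at 10 μM from 100-fold DMSO stock, 1% DMSO final. Nonspecific binding with 1 μM ZM 241385. Filtration and scintillation counting. Percent inhibition of control specific binding, ±SEM, n=3.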

[4] = target: T1, Adenosine receptor A1 (Homo sapiens); assay: Allosteric enhancement of human adenosine A1 receptor expressed in CHO cells assessed as inhibition of CCPA-induced cAMP production at 100 nM after 10 mins; format: functional, cell-based
Summary of the method: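 Intact hA1CHO cells (10⁶/mL) in phosphate buffer with adenosine deaminase 1.0 IU/mL and Ro 20-1724 0.5 mM, preincubated 10 min at 37 °C. Compound 100 nM plus CCPA 1 pM added for 10 min, then forskolin 1 μM for 5 min. Stopped with cold 6% TCA, ether-extracted. cAMP measured by [3H]-cAMP competition with adrenal binding protein (4 °C, 150 min). pmol/10⁶ cells, mean ± SEM of three.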

[5] = target: T1, Adenosine receptor A1 (Homo sapiens); assay: Allosteric enhancement of human adenosine A1 receptor expressed in CHO cells assessed as inhibition of forskolin-induced cAMP production at 10 uM after 10 mins; format: functional, cell-based
Summary of the method: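 Whole hA1CHO cells (10⁶/mL) preincubated 10 min at 37 °C in phosphate buffer with adenosine deaminase (1.0 IU/mL) and Ro 20-1724 (0.5 mM). Compound alone at 10 μM for a further 10 min; forskolin 1 μM for 5 min. TCA stop, ether extraction, cAMP by [3H]-cAMP protein-binding competition assay. Expressed as pmol/10⁶ cells; mean ± SEM, three experiments.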

[6] = target: T1, Adenosine receptor A1 (Homo sapiens); assay: Displacement of [3H]DPCPX from human adenosine A1 receptor expressed in CHO cells at 10 uM after 120 mins by scintillation counting
[7] = target: T2, Adenosine receptor A3 (Homo sapiens) (UniProt P0DMS8); assay: Displacement of [3H]MRE-3008-F20 from human adenosine A3 receptor expressed in CHO cells at 10 uM after 120 mins by scintillation counting
T2 sequence (whole entry): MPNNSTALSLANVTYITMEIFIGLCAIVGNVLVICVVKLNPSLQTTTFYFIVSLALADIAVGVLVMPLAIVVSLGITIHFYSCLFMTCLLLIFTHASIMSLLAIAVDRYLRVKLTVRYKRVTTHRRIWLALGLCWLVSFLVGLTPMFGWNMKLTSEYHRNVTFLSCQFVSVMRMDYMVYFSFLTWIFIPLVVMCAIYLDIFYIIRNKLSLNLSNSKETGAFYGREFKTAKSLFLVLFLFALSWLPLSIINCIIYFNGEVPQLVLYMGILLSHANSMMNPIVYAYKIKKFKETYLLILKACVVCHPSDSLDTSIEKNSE

Chain of Adenosine receptor A2a (Homo sapiens) (P29274 whole entry): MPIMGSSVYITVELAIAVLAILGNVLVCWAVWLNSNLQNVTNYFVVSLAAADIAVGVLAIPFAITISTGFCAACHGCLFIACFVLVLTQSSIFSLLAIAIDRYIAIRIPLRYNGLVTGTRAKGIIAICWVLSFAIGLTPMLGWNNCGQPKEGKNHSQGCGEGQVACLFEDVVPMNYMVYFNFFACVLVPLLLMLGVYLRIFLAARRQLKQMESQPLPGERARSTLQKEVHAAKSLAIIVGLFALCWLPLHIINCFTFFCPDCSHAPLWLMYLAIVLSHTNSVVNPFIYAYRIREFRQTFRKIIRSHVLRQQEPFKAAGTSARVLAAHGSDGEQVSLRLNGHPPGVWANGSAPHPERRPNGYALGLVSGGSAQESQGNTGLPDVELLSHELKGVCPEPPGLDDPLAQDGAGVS

fold change (FC) [1]	fold change (FC) [2]	inhibition [3] [%]	inhibition [4] [%]	inhibition [5] [%]	inhibition [6] [%]	inhibition [7] [%]	Structure (SMILES)
1	1	0	14	4	1	3	CC(C)N(Cc1csc(N)c1C(=O)c1ccc(Cl)cc1)C(C)C
2.2	2.4	1	16	18	1	9	CN(Cc1csc(N)c1C(=O)c1ccc(Cl)cc1)c1ccccc1
1.3	1.2	6	12	9	5	11	CC(C)N(Cc1c(-c2ccccc2)sc(N)c1C(=O)c1ccc(Cl)cc1)C(C)C
1.1	1.1	3	11	4	1	6	CN(Cc1ccccc1)Cc1c(-c2ccccc2)sc(N)c1C(=O)c1ccc(Cl)cc1
6.9	7.4	0	60	64	4	4	Nc1scc(CN2CCn3c(cc4cc(Cl)ccc43)C2)c1C(=O)c1ccc(Cl)cc1
1.5	1.8	1	18	15	3	9	CC(C)c1ccc(OCc2csc(N)c2C(=O)c2ccc(Cl)cc2)cc1
4.9	5	1	47	46	2	5	Cc1cccc2c1OC1(CCN(Cc3csc(N)c3C(=O)c3ccc(Cl)cc3)CC1)O2
2.8	3.2	0	31	29	3	4	CN(Cc1csc(N)c1C(=O)c1ccc(Cl)cc1)c1ccc(C(F)(F)F)cc1
3.9	4.2	1	34	36	3	5	C=CCN(CC=C)Cc1c(-c2ccccc2)sc(N)c1C(=O)c1ccc(Cl)cc1
1.4	1.3	1	16	11	5	11	Cc1ccc(OCc2csc(N)c2C(=O)c2ccc(Cl)cc2)cc1
3.2	3.5	1	28	31	6	7	Nc1sc(-c2ccccc2)c(CN(C2CCCCC2)C2CCCCC2)c1C(=O)c1ccc(Cl)cc1
1	1	0	13	3	6	7	Cc1ccc2c(c1)CC1CN(Cc3csc(N)c3C(=O)c3ccc(Cl)cc3)CCN21 (stereo unspecified)
4.7	5.1	1	43	45	1	5	Nc1scc(CN2CCC3(CC2)Oc2ccccc2O3)c1C(=O)c1ccc(Cl)cc1
1.4	1.5	1	14	12	1	3	CC(C)N(Cc1c(Br)sc(N)c1C(=O)c1ccc(Cl)cc1)C(C)C
1.9	2.3	0	18	19	0	11	CCN(Cc1csc(N)c1C(=O)c1ccc(Cl)cc1)c1ccccc1
1.1	1.2	4	11	7	1	1	Nc1scc(CN2CCN3c4ccc(Cl)cc4CC3C2)c1C(=O)c1ccc(Cl)cc1 (stereo unspecified)
1.1	1.2	1	13	8	2	1	Nc1scc(CN2CCc3[nH]c4ccc(Cl)cc4c3C2)c1C(=O)c1ccc(Cl)cc1
2.7	2.9	1	22	24	1	7	Nc1sc(-c2ccccc2)c(CN2CCCCC2)c1C(=O)c1ccc(Cl)cc1
